# Measurements taken from ChEMBL document CHEMBL3259710, “C-ring cannabinoid lactones: a novel cannabinergic chemotype” (ACS Med Chem Lett, 2014).
# Key:
# Cannabinoid receptor 1 [1] = molecular target: T1, Cannabinoid receptor 1 (Rattus norvegicus, UniProt P20272); test: Displacement of [3H]CP55940 from rat brain CB1 receptor
# Outline: (§1)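 Competition binding against [3H]CP-55,940. CB1 membranes came from rat brain; CB2 membranes came from HEK293 cells expressing mouse or human CB2. Ki was taken from competition curves by nonlinear regression. Three independent experiments were run in duplicate, and Ki is the mean of the three.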
# Cannabinoid receptor 2 [2] = molecular target: Cannabinoid receptor 2 (Homo sapiens, UniProt P34972); test: Displacement of [3H]CP55940 from human […] CB2 receptor expressed in HEK293 cells; assay type: cell-based; outline: as §1
# Cannabinoid receptor 2 [3] = molecular target: Cannabinoid receptor 2 (Mus musculus, UniProt P47936); test: Displacement of [3H]CP55940 from mouse […] CB2 receptor expressed in HEK293 cells; assay type: cell-based; outline: as §1
# [4] = Half life in mouse plasma; assay type: ADME, cell-free
# Outline: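 The compound was incubated in vitro with mouse plasma to test esterase hydrolysis to its acid metabolite. Half-life of the parent compound was determined.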
# Cannabinoid receptor 1 [5] = molecular target: T1, Cannabinoid receptor 1; test: Agonist activity at rat CB1 receptor expressed in HEK293 cells assessed as inhibition of forskolin-induced cAMP level; assay type: functional, cell-based
# [6] = molecular target: Cannabinoid receptor 1 (Rattus norvegicus) (UniProt P20272); test: Agonist activity at rat CB1 receptor expressed in HEK293 cells assessed as maximum inhibition of forskolin-induced cAMP level; assay type: functional, cell-based
# [7] = Selectivity ratio of Ki for mouse […] CB2 receptor to Ki for rat CB1 receptor
# [8] = Selectivity ratio of Ki for human CB2 receptor to Ki for rat CB1 receptor
# T1 sequence (P20272 whole entry): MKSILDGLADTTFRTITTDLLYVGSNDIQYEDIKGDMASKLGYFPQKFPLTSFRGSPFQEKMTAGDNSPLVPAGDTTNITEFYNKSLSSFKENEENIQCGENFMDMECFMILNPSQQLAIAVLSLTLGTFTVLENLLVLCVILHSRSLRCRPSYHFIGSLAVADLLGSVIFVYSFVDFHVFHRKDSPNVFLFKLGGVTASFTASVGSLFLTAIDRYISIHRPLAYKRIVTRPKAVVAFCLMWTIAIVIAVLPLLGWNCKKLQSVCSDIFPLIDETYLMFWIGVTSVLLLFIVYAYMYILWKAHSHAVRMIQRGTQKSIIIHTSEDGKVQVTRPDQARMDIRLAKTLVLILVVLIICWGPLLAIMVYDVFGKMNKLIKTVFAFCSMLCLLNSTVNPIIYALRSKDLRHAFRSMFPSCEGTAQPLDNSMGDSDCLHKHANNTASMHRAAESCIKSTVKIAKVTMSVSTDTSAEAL
# Cannabinoid receptor 2 (Homo sapiens, UniProt P34972), sequence (P34972 whole entry): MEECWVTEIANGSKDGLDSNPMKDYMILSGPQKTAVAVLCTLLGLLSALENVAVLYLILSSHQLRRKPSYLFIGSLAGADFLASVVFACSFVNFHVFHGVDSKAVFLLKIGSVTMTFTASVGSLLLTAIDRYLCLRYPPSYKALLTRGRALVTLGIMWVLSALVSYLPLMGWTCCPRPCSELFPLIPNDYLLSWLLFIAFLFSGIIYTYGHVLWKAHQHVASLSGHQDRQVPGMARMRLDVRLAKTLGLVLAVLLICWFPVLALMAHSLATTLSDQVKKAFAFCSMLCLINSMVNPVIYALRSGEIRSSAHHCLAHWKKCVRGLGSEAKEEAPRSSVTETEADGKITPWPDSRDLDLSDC
# Cannabinoid receptor 2 (Mus musculus, UniProt P47936), sequence (P47936 whole entry): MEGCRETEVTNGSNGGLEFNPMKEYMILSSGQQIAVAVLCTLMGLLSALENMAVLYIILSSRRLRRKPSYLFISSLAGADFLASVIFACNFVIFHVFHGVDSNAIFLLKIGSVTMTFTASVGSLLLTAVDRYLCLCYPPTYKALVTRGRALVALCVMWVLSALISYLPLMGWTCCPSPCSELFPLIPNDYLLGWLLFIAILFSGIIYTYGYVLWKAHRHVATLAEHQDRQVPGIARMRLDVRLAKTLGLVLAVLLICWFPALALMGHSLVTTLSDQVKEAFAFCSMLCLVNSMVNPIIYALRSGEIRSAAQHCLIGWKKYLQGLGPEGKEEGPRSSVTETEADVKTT
# Cannabinoid receptor 1 (Rattus norvegicus), sequence (P20272 whole entry): as the sequence (P20272 whole entry) above
SMILES,Ki (Cannabinoid receptor 1 [1]) [nM],Ki (Cannabinoid receptor 2 [2]) [nM],Ki (Cannabinoid receptor 2 [3]) [nM],half-life [4] [min],EC50 (Cannabinoid receptor 1 [5]) [nM],inhibition [6] [%],Ratio Ki [7],Ratio Ki [8]
CCCCCCC(C)(C)c1cc(O)c2c(c1)OC(C)(C)[C@H](CCC(=O)O)[C@H]2CO,> 1000,> 1000,> 1000,15.1,,,,
CCCCCCC(C)(C)c1cc(O)c2c(c1)OC(C)(C)[C@H](CCO)[C@H]2CC(=O)O,> 1000,> 1000,> 1000,,,,,
CCCCCCC(C)(C)c1cc(O)c2c(c1)OC(C)(C)[C@@H]1CCC(=O)OC[C@@H]21,4.6,52,792,,184,41,170,11
CCCCCCC(C)(C)c1cc(O)c2c(c1)OC(C)(C)[C@@H]1CCOC(=O)C[C@@H]21,,94,,,,,,
CCCCCc1cc(O)c2c(c1)OC(C)(C)[C@@H]1CCC(C)=C[C@@H]21 [DRONABINOL],,,40,,,,,
